Reference: ChEMBL document CHEMBL2384996 (J Med Chem, 2013)
Active and inactive are the calls of the source. No cut-off for these calls is given here.

Assays:
Oocyte [1] = assay: Inhibition of Gloeobacter violaceus ligand-gated ion channel expressed in Xenopus laevis oocytes assessed as inhibition of MES buffer pH 5.5 -induced currents at 1 mM after 30 secs by voltage clamp technique; assay type: cell-based
Summary of the method: (§1)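 GLIC expressed in Xenopus oocytes, two-electrode voltage clamp. Current elicited by pH 5.5 MES buffer (100 mM NaCl, 3 mM KCl, 1 mM CaCl2, 1 mM MgCl2, 10 mM MES) for 30 sec to steady state. Compound then co-applied for 30 sec in the same pH 5.5 buffer, followed by washout with buffer alone. Oocytes held in Barth's medium after injection.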

[2] = Antagonist activity at Gloeobacter violaceus ligand-gated ion channel expressed in Xenopus oocytes assessed as inhibition of MES buffer pH 5.5 -induced currents after 30 secs by voltage clamp technique; assay type: cell-based; conditions: Oocyte; summary of the method: as §1
[3] = Dissociation constant, pKa of the compound; assay type: physicochemical
Oocyte [4] = assay: Inhibition of Gloeobacter violaceus ligand-gated ion channel expressed in Xenopus laevis oocytes assessed as inhibition of MES buffer pH 5.5 -induced currents at 300 uM after 30 secs by voltage clamp technique; assay type: cell-based; summary of the method: as §1
Oocyte [5] = assay: Inhibition of Gloeobacter violaceus ligand-gated ion channel expressed in Xenopus laevis oocytes assessed as inhibition of buffer at pH 4 -induced currents at 100 uM after 30 secs by voltage clamp technique; assay type: cell-based
Gloeobacter violaceus [6] = assay: Inhibition of Gloeobacter violaceus ligand-gated ion channel R105A mutant at 100 uM
Summary of the method: (§2)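 Alanine point mutants of GLIC expressed in Xenopus oocytes, voltage clamp. Compound co-applied with pH 5.5 buffer (100 mM NaCl, 3 mM KCl, 1 mM CaCl2, 1 mM MgCl2, 10 mM MES). Concentration-inhibition curves used for IC50; single-point inhibition taken at 100 μM, or at up to 1 mM. Mean ± sd, n ≥ 3 cells.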

[7] = Inhibition of Gloeobacter violaceus ligand-gated ion channel E181A mutant; summary of the method: as §2
Oocyte [8] = assay: Selectivity ratio of IC50 for Gloeobacter violaceus ligand-gated ion channel R105A mutant to IC50 for wild-type Gloeobacter violaceus ligand-gated ion channel expressed in Xenopus oocytes; assay type: cell-based
Gloeobacter violaceus [9] = assay: Inhibition of Gloeobacter violaceus ligand-gated ion channel R133A mutant at 1 mM; summary of the method: as §2
Oocyte [10] = assay: Selectivity ratio of IC50 for Gloeobacter violaceus ligand-gated ion channel E177A mutant to IC50 for wild-type Gloeobacter violaceus ligand-gated ion channel expressed in Xenopus oocytes; assay type: cell-based
Gloeobacter violaceus [11] = assay: Inhibition of Gloeobacter violaceus ligand-gated ion channel E177A mutant at 100 uM; summary of the method: as §2
Gloeobacter violaceus [12] = assay: Inhibition of Gloeobacter violaceus ligand-gated ion channel R77A mutant at 100 uM; summary of the method: as §2
Oocyte [13] = assay: Inhibition of Gloeobacter violaceus ligand-gated ion channel expressed in Xenopus laevis oocytes assessed as inhibition of MES buffer-induced currents at 1 mM at pH 5.5 measured after wash-out by voltage clamp technique; assay type: cell-based
[14] = Inhibition of Gloeobacter violaceus ligand-gated ion channel R77A mutant; summary of the method: as §2
[15] = Inhibition of Gloeobacter violaceus ligand-gated ion channel R105A mutant; summary of the method: as §2
[16] = Inhibition of Gloeobacter violaceus ligand-gated ion channel E177A mutant; summary of the method: as §2
Oocyte [17] = assay: Selectivity ratio of IC50 for Gloeobacter violaceus ligand-gated ion channel R77A mutant to IC50 for wild-type Gloeobacter violaceus ligand-gated ion channel expressed in Xenopus oocytes; assay type: cell-based
Gloeobacter violaceus [18] = assay: Inhibition of Gloeobacter violaceus ligand-gated ion channel E181A mutant at 100 uM; summary of the method: as §2
Oocyte [19] = assay: Inhibition of Gloeobacter violaceus ligand-gated ion channel expressed in Xenopus laevis oocytes assessed as inhibition of MES buffer pH 5.5 -induced currents at 100 uM after 30 secs by voltage clamp technique; assay type: cell-based
Summary of the method: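 GLIC-expressing oocytes kept in Barth's medium (88 mM NaCl, 1 mM KCl, 2.4 mM NaHCO3, 15 mM HEPES, 0.3 mM NaNO3, 0.7 mM CaCl2). Each cell was first given pH 5.5 buffer (100 mM NaCl, 3 mM KCl, 1 mM CaCl2, 1 mM MgCl2, 10 mM MES) for 30 sec. Compound was then co-applied in the same buffer for 30 sec, followed by washout. Mean ± sd, n ≥ 3 cells.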

| Structure (SMILES) | IC50 [2] | pKa [3] | inhibition (Oocyte [1]) | also measured |
| --- | --- | --- | --- | --- |
| COc1ccc(/C=C/C(=O)O)cc1O [ISOFERULIC ACID] | 13.5 µM |  | 98.5% |  |
| OC/C=C/c1ccc(O)c(O)c1 | 73.9 µM |  | 95.2% |  |
| O=C(O)C(=C/C=C/c1ccccc1)C(=O)O | 83.5 µM | 3.45 | 92.2% |  |
| O=C(O)/C=C/c1ccc(O)cc1 [COUMARIC ACID] | 9.59 µM |  |  | inhibition (Oocyte [4]): 91.4% |
| NC(=O)/C=C/c1ccc(O)c(O)c1 | 347 µM |  |  | inhibition (Oocyte [4]): 51.6% |
| O=C(O)/C=C/c1ccccc1 [CINNAMIC ACID] | 34.6 µM |  | 97.5% |  |
| O=C(O)C(=Cc1ccccc1)C(=O)O | 7940 µM | 3.5 | 25% |  |
| O=C(O)/C=C/c1ccc(O)c(O)c1 [CAFFEIC ACID] | 16.7 µM | 4.35 | 93.8% | inhibition (Gloeobacter violaceus [6]): 15%; inhibition (Oocyte [5]; 100 uM): inactive; IC50 [7]: 24.1 µM; Ratio IC50 (Oocyte [8]): > 10; inhibition (Gloeobacter violaceus [9]): inactive; Ratio IC50 (Oocyte [10]): > 10; inhibition (Gloeobacter violaceus [11]): 15%; inhibition (Gloeobacter violaceus [12]): 15%; inhibition (Oocyte [13]): inactive; IC50 [14]: 945 µM; IC50 [15]: 420 µM; IC50 [16]: 506 µM; Ratio IC50 (Oocyte [17]): > 10; inhibition (Gloeobacter violaceus [18]): 80% |
| O=C(O)/C=C/c1cccc(Cl)c1 [3-CHLORO-CINNAMIC ACID] | 13.7 µM | 4.8 | 95% |  |
| CCOC(=O)/C=C/c1ccc(O)c(O)c1 [ETHYL CAFFEATE] | 246 µM |  | 91.8% |  |
| O=C(O)COc1ccccc1 | 53.3 µM | 3.2 | 98.5% |  |
| COc1ccc(/C=C/C(=O)O)cc1OC | 206 µM | 4.55 | 75.6% |  |
| O=C(O)/C=C/c1ccc2c(c1)OCO2 | 28.8 µM |  |  | inhibition (Oocyte [19]): 79.7% |

The next lines start with results.

| IC50 [2] | pKa [3] | Structure (SMILES) | inhibition (Oocyte [1]) | also measured |
| --- | --- | --- | --- | --- |
| 168 µM |  | COc1ccc2cc(C(=O)O)c(=O)oc2c1 | 96% |  |
| 25.3 µM | 4.6 | O=C(O)/C=C/c1cccc(C(F)(F)F)c1 | 94.6% |  |
| 282 µM | 3.6 | O=C(O)c1cc2ccccc2oc1=O [COUMARIN-3-CARBOXYLIC ACID] | 84% |  |
| 86.8 µM | 4.3 | O=C(O)CCc1ccc(O)c(O)c1 [DIHYDROCAFFEIC ACID] | 90.5% |  |
| 388 µM |  | COC(=O)/C=C/c1ccc(O)c(O)c1 [METHYLCAFFEATE] | 78% |  |
| 295 µM |  | CCNC(=O)/C=C/c1ccc(O)c(O)c1 | 81.6% | inhibition (Oocyte [5]; 300 uM, in the assay text read “at 300 uM” for “at 100 uM”): inactive |
| 61.4 µM | 4.45 | O=C(O)c1ccc2ccccc2c1 [BETA-NAPHTOIC ACID] | 96.4% |  |
